The values below come from paper PMC2229406 (The Journal of General Physiology, 1998).

As usually defined, the Hill slope is a measure of the steepness of the concentration-response curve.

Experiment [1] has as its system sheep cardiac ryanodine receptor (RyR) channel. In kind it is biochemical. In outline: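 CHAPS-solubilized RyR from sheep ventricular heavy SR (30/40% sucrose interface) was reconstituted into liposomes and fused into phosphatidylethanolamine/n-decane bilayers. Both chambers held 610 mM K+, 20 mM HEPES pH 7.4 and 10 μM contaminant Ca2+, with 100 μM EMD 41000 cis. Single channels only, at 21 ± 2°C. Ryanoid added cytosolically; steady-state runs ≥6 min at +40 mV. Pmod = modified/(modified+unmodified) time; single-site nonlinear regression; mean ± SEM.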

Experiment [2] has the same test system. As to conditions: ref Tinker et al., 1996, cited from earlier work.
Setting [3] is: +40 mV, 500 nM cytosolic, 20 min recording, single exponential fit.

Several values for one entry are separate records, joined by “and”; a condition that tells them apart may be missing. Identical values can stand only once. Like-named read-outs stand apart in the source and are kept apart here.

On to 21-amino-9α-hydroxy-ryanodine, for which the “mean P o ± SEM in unmodified periods” value in experiment [1] (50 nM ryanoid, +40 mV, n = 5) came to 0.62 ± 0.15; in experiment [1] (100 nM ryanoid, +40 mV, n = 5), 0.71 ± 0.16; in experiment [1] (300 nM ryanoid, +40 mV, n = 5), 0.70 ± 0.16; in experiment [1] (500 nM ryanoid, +40 mV, n = 5) it was 0.56 ± 0.16; in experiment [1] (700 nM ryanoid, +40 mV, n = 4), 0.73 ± 0.15; in experiment [1] (900 nM ryanoid, +40 mV, n = 4), 0.73 ± 0.15. Moreover, the “mean P o ± SEM in unmodified periods” value stood at 0.65 ± 0.09 in experiment [1] (holding potential +20 mV, 500 nM ryanoid, n = 7); 0.69 ± 0.09 in experiment [1] (holding potential +40 mV, 500 nM ryanoid, n = 7); 0.45 ± 0.06 in experiment [1] (holding potential +60 mV, 500 nM ryanoid, n = 7); 0.62 ± 0.15 in experiment [1] (holding potential −20 mV, 500 nM ryanoid, n = 6); 0.73 ± 0.13 in experiment [1] (holding potential −40 mV, 500 nM ryanoid, n = 5); 0.78 ± 0.17 in experiment [1] (holding potential −60 mV, 500 nM ryanoid, n = 5). In addition, the “modification of channel function, luminal addition” value in experiment [1] (500 nM at the luminal face, +60 or −60 mV, n = 6) is “no modification of gating or conductance”. Further, in experiment [1] (500 nM cytosolic), the “total valency / total voltage dependence (z on + z off)” value was 1.98 and 2. The “interaction with the channel at −60 mV” value in experiment [1] (500 nM cytosolic, −60 mV) is listed as “no discernible modified-conductance events”. For the same molecule, the “k on, intercept of regression line vs P o” value in experiment [1] (700 nM cytosolic, +40 mV) is 0.02 ± 0.02 s⁻¹. Besides, the “k on, slope vs P o” value in experiment [1] (700 nM cytosolic, +40 mV, range P o = 0–1) stood at 0.97 ± 0.05 s⁻¹. Further, the “mean dwell time in the modified state (τmod)” value in experiment [1] (setting [3]) is 4.21 s. Also, the “mean dwell time in the unmodified state (τunmod)” value in experiment [1] (setting [3]) amounted to 0.95 s. In experiment [1] (+40 mV, 50-900 nM cytosolic, single-site binding scheme, nonlinear regression), the “K d from P mod vs concentration” value worked out at 0.105 µM. Besides, the “apparent rate constant for dissociation, mean value” in experiment [1] (+40 mV, independent of concentration) turned out to be 0.24 ± 0.01 s⁻¹. In experiment [1] (Boltzmann fit of P mod vs holding potential, 500 nM cytosolic), the “z, voltage dependence of occurrence of the modified state” value is reported as 2.16. For the same molecule, in experiment [1] (P mod vs concentration, +40 mV), the Hill slope is on record as 0.99. The “slope of ln(rate constant) vs ln(concentration)” value in experiment [1] (association, +40 mV) was 0.975. Further, the modified conductance in experiment [1] (cursors at center of noise, 610 mM K+, SEM, n = 14) was determined as 354 ± 6 pS. Further, the “mean fractional conductance ± SEM” value in experiment [1] (holding potential 20 mV, n = 10) turned out to be 0.438 ± 0.004; in experiment [1] (holding potential 40 mV, n = 10), 0.440 ± 0.003; in experiment [1] (holding potential 60 mV, n = 10) it was 0.462 ± 0.003; in experiment [1] (holding potential −20 mV, n = 10), 0.437 ± 0.005; in experiment [1] (holding potential −40 mV, n = 6) it was 0.442 ± 0.002. In experiment [1] (modified conductance as proportion of unmodified conductance (813 pS)), the fractional conductance is listed as 0.44. For the same molecule, the Kd in experiment [1] (read-out: apparent K d derived from the rate constants, +40 mV) stood at 0.111 µM. In experiment [1] (slope of ln(K off) vs holding potential, 500 nM cytosolic), this molecule came in with a z off of 0.87. For the same molecule, the z on in experiment [1] (slope of ln(K on) vs holding potential, 500 nM cytosolic) was determined as 1.11.

Turning to `CC(C)[C@@]1(O)[C@@H](O)[C@@]2(O)[C@@]3(C)C[C@]4(O)O[C@@]5([C@H](O)[C@@H](C)CC[C@]35O)[C@@]2(O)[C@]14C` [ryanodol], the “voltage dependence of channel modification” value in experiment [2] (+60 vs −60 mV) is “more likely to occur and are longer lasting at a holding potential of +60 than −60 mV”. For the same molecule, the “amplitude of reduced conductance state, of the normal unmodified conductance” value in experiment [2] is on record as approximately 70%.
